Measured values taken from PubChem BioAssay AID624366 (Broad Institute, 2012).
“And” between values parts separate entries of the source, which are not always exact repeats. Identical values can stand only once. The source made the active and inactive calls.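 Rule for the calls: active = signal drop with fitted AC50 no more than twice the top valid dose in every repeat run; inconclusive = mixed run calls, flat 30 to 70% drop, or poor fit; inactive = the rest.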

tested on: SK-MEL-5 viability, CellTiter-Glo ATP luminescence, 24 h; assay: SK-MEL-5 parental cell viability, dose response, orthogonal assay for MITF inhibitor project, CellTiter-Glo luminescence, dry powder, set 4 (AID 624366)
Procedure, shortened: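 Assay system: parental SK-MEL-5 melanoma cells. Buffer or medium: medium without phenol red. Schedule: 24 h treatment at 37 °C, 5 min RT read. Detection: CellTiter-Glo luminescence measuring cellular ATP. Read-out: viability via ATP level.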

| SMILES | AC50 |
| --- | --- |
| O=C1C=C(Nc2ccccc2)C(=O)c2ccccc21 | 3.44 µM and 3.95 µM |
| O=C1C(Nc2ccccc2)=C(c2ccccc2)C(=O)c2ccccc21 | 27.3 µM |
| C=C1C(=O)OC2C1CC/C(C)=C\CCC1(C)OC21 (stereo not given) | > 70 µM (inactive) |
| O=C1C(NS(=O)(=O)c2ccc(Br)s2)=C(N2CCOCC2)C(=O)c2ccccc21 | 27.6 µM |
| O=C1C(NS(=O)(=O)c2ccc(Br)s2)=C(N2CCCCC2)C(=O)c2ccccc21 | 23.9 µM |
| NC1=C(NC(=O)c2ccccc2)C(=O)c2ccccc2C1=O | 12.3 µM |
| C=CCNC1=C(Cl)C(=O)c2ccccc2C1=O | 15.4 µM |
| O=C(NC1=C(N2CCCCC2)C(=O)c2ccccc2C1=O)c1ccc(Br)cc1 | > 70 µM (inactive) |
| CN1CCN(C2=C(NC(=O)c3ccc(Br)cc3)C(=O)c3ccccc3C2=O)CC1 | 8 µM |
| Cc1nc2ccccc2n1/N=C/c1ccc([N+](=O)[O-])s1 | > 70 µM (inactive) |
| NC1=C(NS(=O)(=O)c2ccc(Br)cc2)C(=O)c2ccccc2C1=O | 28.1 µM |
| O=C1C=C(NS(=O)(=O)c2ccccc2)C(=O)c2ccccc21 | 5.83 µM |
| COC1=C(NS(=O)(=O)c2cccs2)C(=O)c2ccccc2C1=O | 23.7 µM |
| C=CCNC1=C(N(C)C(C)=O)C(=O)c2ccccc2C1=O | 0.843 µM |
| CN1CCN(C2=C(NS(=O)(=O)c3ccc(Br)s3)C(=O)c3ccccc3C2=O)CC1 | 23.6 µM |
| CC(=O)N(C)C1=C(N2CCN(C)CC2)C(=O)c2ccccc2C1=O | 5.48 µM |
| C[C@@H](NC1=C(Nc2ccccc2)C(=O)c2ccccc2C1=O)c1ccccc1 | > 70 µM (inactive) |
| CN1CCN(C2=C(Nc3ccccc3)C(=O)c3ccccc3C2=O)CC1 | 34.2 µM |
| O=C1C(Nc2ccccc2)=C(NS(=O)(=O)c2ccccc2[N+](=O)[O-])C(=O)c2ccccc21 | > 70 µM (inactive) |
| O=C(NC1=C(N2CCOCC2)C(=O)c2ccccc2C1=O)c1ccc(Br)cc1 | > 70 µM (inactive) |

| SMILES | AC50 |
| --- | --- |
| CCN1CCN(C2=C(NS(=O)(=O)c3ccc(Br)s3)C(=O)c3ccccc3C2=O)CC1 | > 70 µM (inactive) |
| NC1=C(NS(=O)(=O)c2cccs2)C(=O)c2ccccc2C1=O | 11.3 µM |
| NC1=CC(=O)c2ccccc2C1=O | 11 µM |
| COC1=C(NS(=O)(=O)c2ccccc2)C(=O)c2ccccc2C1=O | 15.8 µM |
| O=C1C(Nc2ccccc2)=C(N2CCCCC2)C(=O)c2ccccc21 | 25.3 µM |
| O=C1C(Nc2ccccc2)=C(N2CCSCC2)C(=O)c2ccccc21 | > 70 µM (inactive) |
| O=C(NC1=C(N2CCSCC2)C(=O)c2ccccc2C1=O)c1ccc(Br)cc1 | > 70 µM (inactive) |
| COC1=C(NS(=O)(=O)c2ccc(Br)cc2)C(=O)c2ccccc2C1=O | 11.3 µM |
| O=C1C(NS(=O)(=O)c2ccccc2)=C(c2ccccc2)C(=O)c2ccccc21 | > 70 µM (inactive) |
| NC1=C(c2ccc(OC(F)(F)F)cc2)C(=O)c2ccccc2C1=O | > 70 µM (inactive) |
| CC(=O)N(C)C1=C(N2CCCCC2)C(=O)c2ccccc2C1=O | 6.71 µM |
| O=C1C=C(NS(=O)(=O)c2cccs2)C(=O)c2ccccc21 | 9.28 µM |
| CCN(CC)CCCNC1=C(Nc2ccccc2)C(=O)c2ccccc2C1=O | 24.4 µM |
| NC1=C(NS(=O)(=O)c2ccccc2)C(=O)c2ccccc2C1=O | 14 µM |
| CNC1=CC(=O)c2ccccc2C1=O | > 70 µM (inactive) |
| O=C1C=C(NS(=O)(=O)c2ccc(Br)cc2)C(=O)c2ccccc21 | 10 µM |
| CC1CCN(CC(CS(=O)(=O)c2ccc([N+](=O)[O-])cc2)N2CCC(C)CC2)CC1 (stereo not given) | > 70 µM (inactive) |
| CCN(CC)CCNC1=C(Nc2ccccc2)C(=O)c2ccccc2C1=O | > 70 µM (inactive) |
| COC1=C(Nc2ccccc2)C(=O)c2ccccc2C1=O | 3.02 µM |
| CCN1CCN(C2=C(NC(=O)c3ccc(Br)cc3)C(=O)c3ccccc3C2=O)CC1 | 11 µM |
